Measurements from different studies.
Compare with care: the assays were run in different laboratories.
Target: Mitogen-activated protein kinase kinase kinase 2 (MAP3K2, Homo sapiens, UniProt Q9Y2U5)
Sequence (Q9Y2U5 1-619, as in one of the studies): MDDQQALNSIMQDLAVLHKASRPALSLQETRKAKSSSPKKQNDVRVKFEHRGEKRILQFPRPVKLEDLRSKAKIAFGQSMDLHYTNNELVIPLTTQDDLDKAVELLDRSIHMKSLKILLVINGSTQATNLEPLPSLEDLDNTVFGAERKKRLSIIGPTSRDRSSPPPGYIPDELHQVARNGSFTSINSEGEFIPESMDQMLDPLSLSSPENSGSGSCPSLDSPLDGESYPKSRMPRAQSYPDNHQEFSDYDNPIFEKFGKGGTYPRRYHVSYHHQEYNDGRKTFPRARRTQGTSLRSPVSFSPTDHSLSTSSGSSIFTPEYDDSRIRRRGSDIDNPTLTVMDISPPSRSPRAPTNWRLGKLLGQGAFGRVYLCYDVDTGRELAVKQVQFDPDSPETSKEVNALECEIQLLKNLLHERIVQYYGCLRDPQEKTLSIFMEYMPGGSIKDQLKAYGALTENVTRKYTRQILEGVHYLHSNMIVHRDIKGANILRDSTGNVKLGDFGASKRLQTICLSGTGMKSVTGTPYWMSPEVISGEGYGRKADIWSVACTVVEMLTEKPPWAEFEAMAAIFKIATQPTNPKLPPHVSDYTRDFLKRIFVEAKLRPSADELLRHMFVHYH

O=C(Nc1cccnn1)N1CC(C/C=C/c2cncc(Oc3ccc(C(F)(F)F)cn3)n2)C1  remaining binding (cell-free assay; competition with immobilised ligand; 1 µM): 79%
CN(CCCC(F)(F)F)c1nccc(-c2cnn3ncccc23)n1  remaining binding (binding; 1 µM): 96%
O=C(NCC1CCOCC1)c1n[nH]cc1NC(=O)c1c(F)cccc1F  remaining binding (binding; competition with immobilised ligand; 1 µM): 73%
c1cncc(-c2cccc(Nc3nccc(NC4CCCCC4)n3)c2)c1  remaining binding (binding; competition with immobilised ligand; 10 µM): 48%
Nc1ncc2c(n1)-c1c([nH]c3ccc(C#CC4CC4)cc13)CCCC2  remaining binding (binding; competition with immobilised ligand; 1 µM): 85%
CN(C)c1nccc(-c2cnn3ncccc23)n1  remaining binding (binding; 1 µM): 78%
Cc1cnc(Nc2ccc(C(=O)N3CCC(N4CCCC4)CC3)cc2)nc1-c1cc2ccccc2s1  remaining binding (binding; competition with immobilised ligand; 1 µM): 5.1%
CN(C)c1ncc(F)c(-c2cnn3ncccc23)n1  remaining binding (binding; 1 µM): 81%
CCC(=N\O)/C(C)=C/c1ccc(F)cc1  remaining binding (cell-free assay; competition with immobilised ligand; 1 µM): 85%
O=C(NCCCN1CCOCC1)c1ccc(Nc2ncc(Cl)c(-c3ccc(Cl)s3)n2)cc1  remaining binding (binding; competition with immobilised ligand; 1 µM): 2.3%
O=C(Nc1ccc(Oc2ccc(F)cc2)cc1)N1CCc2ncccc2[C@H]1c1ccc(F)cc1  remaining binding (cell-free assay; competition with immobilised ligand; 1 µM): 89%
N[C@@H]1CCN(c2nccc(-c3cnn4ncccc34)n2)C1  remaining binding (binding; 1 µM): 100%
CN(C)CC#Cc1ccc(OCCCc2sc(N3CCc4cccc(C(=O)Nc5nc6ccccc6s5)c4C3)nc2C(=O)O)c(F)c1  remaining binding (cell-free assay; competition with immobilised ligand; 1 µM): 75%
COc1cnc(Nc2cccc(S(N)(=O)=O)c2)nc1N1CCN(c2ccccc2)CC1  remaining binding (binding; competition with immobilised ligand; 1 µM): 68%
O=C(c1ccc(Nc2ncc(Cl)c(-c3cc4ccccc4s3)n2)cc1)N1CCC(N2CCCC2)CC1  remaining binding (binding; competition with immobilised ligand; 1 µM): 20%
CCN1CCN(Cc2ccc(C(=O)Nc3ccc(C)c(Oc4ccc5c(c4)CC(=O)N5)c3)cc2C(F)(F)F)CC1  remaining binding (binding; competition with immobilised ligand; 1 µM): 100%
COc1ccnn2ncc(-c3ccnc(N(C)C)n3)c12  remaining binding (binding; 1 µM): 87%
O=C(O)[C@@H]1[C@@H](Cn2nnc3ccccc3c2=O)CC[C@H]1C(=O)c1ccc(OCCC2CCOCC2)cc1  remaining binding (cell-free assay; competition with immobilised ligand; 1 µM): 100%
C=CC(=O)N1CCC(C(=O)NCC(=O)N2CCN(c3nc(-c4cnc(N)nc4C(F)F)nc(N4CCOCC4)n3)CC2)CC1  remaining binding (binding; competition with immobilised ligand; 1 µM): 69%
CCCCN(CCCC)C(=O)CN1C[C@@H](c2cc(OC)c3c(c2)OCO3)[C@H](C(=O)O)[C@H]1CC(C)(C)CCC  remaining binding (cell-free assay; competition with immobilised ligand; 1 µM): 84.6%
C[C@@H]1CCN(c2nccc(-c3cnn4ncccc34)n2)C1  remaining binding (binding; 1 µM): 79%
